Ends that are not written are not given here. Bounds are passed on as bounds.

Chain of H-2K^b (P61769 21-119): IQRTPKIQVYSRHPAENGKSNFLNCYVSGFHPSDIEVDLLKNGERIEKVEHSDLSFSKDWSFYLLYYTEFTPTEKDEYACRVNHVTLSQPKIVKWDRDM
Chain of H-2K^b (P01901 22-369): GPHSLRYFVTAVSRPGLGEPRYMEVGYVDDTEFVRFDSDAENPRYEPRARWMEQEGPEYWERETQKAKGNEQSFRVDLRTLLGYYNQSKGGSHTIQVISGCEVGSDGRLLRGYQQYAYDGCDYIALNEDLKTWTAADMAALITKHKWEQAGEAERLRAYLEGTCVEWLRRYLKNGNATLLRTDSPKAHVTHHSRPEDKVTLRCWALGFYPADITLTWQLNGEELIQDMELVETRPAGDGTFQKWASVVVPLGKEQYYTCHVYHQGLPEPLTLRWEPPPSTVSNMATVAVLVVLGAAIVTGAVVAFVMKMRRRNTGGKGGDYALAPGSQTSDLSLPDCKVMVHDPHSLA

In the first assay the target is H-2D^b (Mus musculus, UniProt P01899). Kind of assay: MHC peptide-binding assay, purified H-2D^b.
Chain of H-2D^b (P01899 25-362): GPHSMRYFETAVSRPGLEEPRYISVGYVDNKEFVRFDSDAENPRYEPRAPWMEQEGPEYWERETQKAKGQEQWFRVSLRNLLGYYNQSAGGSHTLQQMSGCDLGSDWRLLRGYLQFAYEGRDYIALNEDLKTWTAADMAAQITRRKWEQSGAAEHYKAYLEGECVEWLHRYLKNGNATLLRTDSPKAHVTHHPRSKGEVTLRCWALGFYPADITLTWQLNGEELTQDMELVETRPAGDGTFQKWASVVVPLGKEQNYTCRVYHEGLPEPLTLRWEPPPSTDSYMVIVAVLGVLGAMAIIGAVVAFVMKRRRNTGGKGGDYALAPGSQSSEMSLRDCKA
Chain of H-2D^b (P61769 21-119, further chain): as the sequence (P61769 21-119) above
In general, IC50 refers to the midpoint of a concentration-inhibition curve. Read a high IC50 as weaker potency. On to MTMRCIGI [Epitope E-2-6], for which the IC50 was less than 2 µM.

The molecule RALIFILL [Epitope M60-67] registered an IC50 of less than 2 µM.

In turn, VSWTMKIL [Epitope E451-458] gave an IC50 of less than 2 µM.

The next assay addresses H-2K^b (Mus musculus, UniProt P01901). Kind of assay: MHC peptide-binding assay, purified H-2K^b. The essentials:
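Radiolabelled (chloramine-T) reference peptide at 0.1-1 nM is incubated at room temperature for 2 days with purified MHC (1 µM to 1 nM), 1-3 µM human β2-microglobulin and protease inhibitors. MHC-peptide complexes are captured on plates coated with Y3 (anti-H-2K^b) antibody, and bound cpm are read by microscintillation counting. Test peptides are ≥95% pure by reverse-phase HPLC.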
Molecule `CC(C)C[C@H](NC(=O)[C@H](CO)NC(=O)[C@@H](NC(=O)[C@H](CC(N)=O)NC(=O)[C@@H](NC(=O)[C@H](CO)NC(=O)[C@@H](N)CO)C(C)C)C(C)C)C(=O)N[C@H](C(=O)O)[C@@H](C)O` [NS4B59-66] had an IC50 of less than 2 µM.

FSLGVLGM [NS2A8-15] showed a half-maximal inhibitory concentration (IC50) of less than 2 µM.

LAVTIMAIL [NS2A145-153] yielded a concentration for half-maximal inhibition (IC50) of less than 2 µM.

As to RMLINRFTM [NS5_237-245], the IC50 was less than 2 µM.

TAIANQATV [NS4B66-74] yielded an IC50 of less than 2 µM.

Turning to VSWTMKIL [Epitope E451-458], the 50% inhibitory concentration (IC50) worked out at 0.458 µM.
